Reference: ChEMBL document CHEMBL1145443, “Thiosemicarbazones of formyl benzoic acids as novel potent inhibitors of estrone sulfatase” (J Med Chem, 2007)
Calls of active or inactive are those of the source. No cut-off for these calls is given here.

Columns and labels:
[1] = Dissociation constant, pKa of the compound; type: physicochemical
[2] = species: Gallus gallus; test: Acute toxicity in chick embryo after 72 to 96 hrs by hen's fertile egg screening test; type: organism-based; details: chicken, in vivo
In short: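 Fifteen-day-old fertile hen's egg embryos received compound through the air cell. Deaths were scored 72-96 h after treatment, and an LD50 was derived in mg/kg.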

[3] = tested on: K562; test: Growth inhibition of K562 cells; type: functional, cell-based; details: Homo sapiens
[4] = tested on: HeLa; test: Growth inhibition of HeLa cells; type: functional, cell-based; details: Homo sapiens
[5] = biological target: T1, Steryl-sulfatase (Homo sapiens) (UniProt P08842); test: (§1) Inhibition of Estrone sulfatase in human placental microsome; details: Placenta
T1 sequence (whole entry): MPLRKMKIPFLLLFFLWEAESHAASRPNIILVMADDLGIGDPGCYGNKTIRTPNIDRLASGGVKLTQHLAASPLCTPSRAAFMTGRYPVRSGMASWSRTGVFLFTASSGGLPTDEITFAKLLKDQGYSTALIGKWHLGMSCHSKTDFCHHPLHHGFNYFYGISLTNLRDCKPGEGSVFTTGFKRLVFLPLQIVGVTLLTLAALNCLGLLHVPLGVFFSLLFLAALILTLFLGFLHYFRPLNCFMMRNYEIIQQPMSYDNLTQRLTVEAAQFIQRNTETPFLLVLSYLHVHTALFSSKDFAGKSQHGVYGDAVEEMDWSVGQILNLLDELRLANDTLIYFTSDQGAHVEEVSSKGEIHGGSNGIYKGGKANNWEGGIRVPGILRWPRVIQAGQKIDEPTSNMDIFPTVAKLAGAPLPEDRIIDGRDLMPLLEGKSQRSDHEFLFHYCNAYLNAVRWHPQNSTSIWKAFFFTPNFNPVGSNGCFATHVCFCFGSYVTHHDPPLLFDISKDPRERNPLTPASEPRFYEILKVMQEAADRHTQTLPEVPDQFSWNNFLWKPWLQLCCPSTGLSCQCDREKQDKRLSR

[6] = biological target: T2, Steryl-sulfatase (Homo sapiens, UniProt P08842); test: as §1; set-up: species or system Placenta
T2 sequence (P08842 whole entry): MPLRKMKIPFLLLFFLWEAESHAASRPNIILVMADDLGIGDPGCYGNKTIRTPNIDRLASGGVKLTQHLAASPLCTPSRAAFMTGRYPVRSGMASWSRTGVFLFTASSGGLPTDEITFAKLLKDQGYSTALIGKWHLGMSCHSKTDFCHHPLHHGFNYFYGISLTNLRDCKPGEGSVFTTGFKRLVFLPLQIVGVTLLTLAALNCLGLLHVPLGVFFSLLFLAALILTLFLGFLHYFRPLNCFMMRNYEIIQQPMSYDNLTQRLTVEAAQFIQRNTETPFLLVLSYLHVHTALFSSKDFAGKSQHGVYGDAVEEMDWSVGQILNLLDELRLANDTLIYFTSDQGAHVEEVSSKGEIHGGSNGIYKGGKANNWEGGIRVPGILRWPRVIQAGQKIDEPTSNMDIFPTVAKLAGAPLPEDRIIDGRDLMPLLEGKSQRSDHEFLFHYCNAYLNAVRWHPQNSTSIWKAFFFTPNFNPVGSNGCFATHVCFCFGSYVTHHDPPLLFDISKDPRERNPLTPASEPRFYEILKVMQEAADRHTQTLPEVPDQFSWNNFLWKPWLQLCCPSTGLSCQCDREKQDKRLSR

[7] = biological target: Estrone sulfatase (Homo sapiens); test: Activity of Estrone sulfatase in human placental microsome; details: Placenta

O=C(O)c1cc(/C=N/NC(=S)NC2CCCCC2)ccc1O
pKa [1]: 4.2
Activity [2]: > 50 mg/kg
IC50 [3]: > 50 µg/mL
IC50 [4]: > 50 µg/mL

O=C(O)c1cccc(/C=N/NC(=S)NC2CCCCC2)c1O
pKa [1]: 3.8
Activity [2]: > 50 mg/kg
IC50 [3]: > 50 µg/mL
IC50 [4]: > 50 µg/mL

CCCCCCNC(=S)N/N=C/c1ccccc1C(=O)O
Activity [5]: inactive

O=C(O)c1cccc(/C=N/NC(=S)NC2CCCCC2)c1
pKa [1]: 5.4

Cc1ccc(/C=N/NC(=S)NC2CCCCC2)c(C(=O)O)c1O
pKa [1]: 4.3

OB(O)c1ccccc1/C=N/NC(=S)NC1CCCCC1
pKa [1]: 7.7
IC50 [6]: > 100 µM

COc1c(C)ccc(/C=N/NC(=S)NC2CCCCC2)c1C(=O)O
IC50 [6]: > 100 µM

O=C(O)c1ccc(O)c(/C=N/NC(=S)NC2CCCCC2)c1
pKa [1]: 5.8
Activity [2]: > 100 mg/kg
IC50 [3]: > 50 µg/mL
IC50 [4]: > 50 µg/mL

CCCCNC(=S)N/N=C/c1cccc(C(=O)O)c1
IC50 [6]: 58 µM

O=C(O)c1ccccc1/C=N/NC(=S)NC1CCCCC1
pKa [1]: 6.4

COc1cccc(/C=N/NC(=S)NC2CCCCC2)c1C(=O)O
IC50 [6]: > 100 µM

C/C(=N\NC(=S)NC1CCCCC1)c1ccccc1C(=O)O
IC50 [6]: > 100 µM

O=C(N/N=C/c1cccc(C(=O)O)c1)NC1CCCCC1
IC50 [6]: > 100 µM

Oc1cccc(/C=N/NC(=S)NC2CCCCC2)c1
pKa [1]: 10.2

COc1c2c(c(O)c3c1C(=O)c1c(cc(O)c(C)c1O)C3=O)-c1c(cc(/C=N/NC(=S)NC3CCCCC3)c(C(=O)O)c1O)CC2 [MHL CYCLOHEXYLTHIOSEMICARBAZONE]
Activity [2]: > 50 mg/kg
IC50 [3]: > 50 µg/mL
IC50 [4]: > 50 µg/mL

COc1ccc(/C=N/NC(=S)NC2CCCCC2)c(C(=O)O)c1OC
IC50 [6]: > 100 µM

O=C(O)c1ccccc1/C=N/NC(=S)NC1CC1
IC50 [6]: > 100 µM

S=C(N/N=C/c1cccc(-c2nnn[nH]2)c1)NC1CCCCC1
pKa [1]: 5.2

CCCCCCNC(=S)N/N=C/c1cccc(C(=O)O)c1
IC50 [6]: 12 µM

O=C(O)c1ccccc1/C=N/NC(=S)Nc1ccccc1
IC50 [6]: > 100 µM

CCCCNC(=S)N/N=C/c1ccccc1C(=O)O
Activity [5]: inactive

Oc1ccccc1/C=N/NC(=S)NC1CCCCC1
pKa [1]: 9.8

B1: Steryl-sulfatase (Homo sapiens), P08842 (protein)
chain: MPLRKMKIPFLLLFFLWEAESHAASRPNIILVMADDLGIGDPGCYGNKTIRTPNIDRLASGGVKLTQHLAASPLCTPSRAAFMTGRYPVRSGMASWSRTGVFLFTASSGGLPTDEITFAKLLKDQGYSTALIGKWHLGMSCHSKTDFCHHPLHHGFNYFYGISLTNLRDCKPGEGSVFTTGFKRLVFLPLQIVGVTLLTLAALNCLGLLHVPLGVFFSLLFLAALILTLFLGFLHYFRPLNCFMMRNYEIIQQPMSYDNLTQRLTVEAAQFIQRNTETPFLLVLSYLHVHTALFSSKDFAGKSQHGVYGDAVEEMDWSVGQILNLLDELRLANDTLIYFTSDQGAHVEEVSSKGEIHGGSNGIYKGGKANNWEGGIRVPGILRWPRVIQAGQKIDEPTSNMDIFPTVAKLAGAPLPEDRIIDGRDLMPLLEGKSQRSDHEFLFHYCNAYLNAVRWHPQNSTSIWKAFFFTPNFNPVGSNGCFATHVCFCFGSYVTHHDPPLLFDISKDPRERNPLTPASEPRFYEILKVMQEAADRHTQTLPEVPDQFSWNNFLWKPWLQLCCPSTGLSCQCDREKQDKRLSR
Km [7]: 27 µM
